Experimental data as given in PubChem BioAssay.
Records with an inconclusive call do not appear.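 The calls were made as follows, unless noted: active = cell viability at or below a set limit in both duplicate runs, the limit being the all-compound median minus 4 SD (cut at about 23% in these data, passing the limit was not always enough); inconclusive = no clear call, values can overlap the other calls; inactive = the rest.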

Legend:
[1] = S. cerevisiae growth inhibition in permissive medium (OD615), pilot counter-assay for S. cerevisiae lifespan shortening project, permissive growth control (AID 705;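 active = growth inhibition above 25% in both replicates, a cutoff set 3 SD above the mean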); conditions: OD615, 24 h, at 10 µM, active compounds read high
Summary of the method: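 System: S. cerevisiae with engineered DeaD lifespan system / Measured by: absorbance (optical density) at 615 nm / Read-out: reduction in yeast growth (OD615) / Times: 4 h cell pre-growth, 24 h exposure at 30 °C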

[2] = S. cerevisiae growth inhibition in restrictive medium, OD615, pilot screen, restrictive growth control, yeast lifespan reduction project (AID 706;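 active = growth inhibition above a set limit, 3 SD over mean compound inhibition, in both replicates, cut at about 43% in these data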;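 also: modified DeaD lifespan yeast strain shifted to restrictive glucose medium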); conditions: OD615, 48 h, at 10 µM, active compounds read high
Summary of the method: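 System: Engineered S. cerevisiae DeaD strain | Buffer or medium: Glucose-based CSMM-D restrictive medium | Schedule: 4 h pre-incubation, 48 h exposure at 30 °C | Technique: Optical density at 615 nm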

[3] = doxorubicin toxicity protection in MRP-1 cells – H69AR cells, CellTiter-Glo, duplicate, MRP-1 activator project, pilot screen (AID 807;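 active = viability increase at or above a cutoff of the median across tested compounds plus 3 SD, cut at about 8.5% in these data, passing the limit was not always enough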;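 also: compound pretreatment 18-22 h then 72 h combined with doxorubicin; 0% = doxorubicin alone and 100% = vehicle without doxorubicin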); conditions: H69AR viability with doxorubicin, CellTiter-Glo luminescence; at 10 µM; active compounds read high
[4] = viability of HCT116 without oncogenic beta-catenin – human colon tumor cells, pilot screen (AID 823); conditions: HCT116 beta-catenin knockout viability, CellTiter-Glo, 60 h; at 10 µM; active compounds read low;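 also: 0% = wells killed by 20 µM Hyamine and 100% = untreated DMSO cell wells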
[5] = viability of PTEN-null HCT116 cells – cell-based, HCT116 clonal line, CellTiter-Glo, pilot screen (AID 824;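 active = viability at or below 27.92% in each of two runs, the all-compound median minus 4 SD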;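 also: 0% = 20 µM Hyamine control and 100% = vehicle cell control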); conditions: HCT116 PTEN-deleted viability, 60 h, at 10 µM, active compounds read low
[6] = RAM pathway blockade in budding yeast – dse1pr::URA3 reporter, 5-FOA selection, pilot screen (AID 869;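 active = inhibition over a set limit, the all-compound mean plus 3 SD, in both replicate runs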;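 also: 0% = DMSO wells with no growth and 100% = 10 µM 1-NA-PP1 with full growth; RAM network block rescues cells from 5-FOA so hits raise OD615 growth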); conditions: S. cerevisiae dse1pr::URA3 5-FOA growth, OD615, 2 d; at 10 µM; active compounds read high; strain carries analog-sensitive mutant Cbk1 kinase
[7] = RAM signaling pathway blockade in yeast – S. cerevisiae, Pdr1DBD-CYC8 efflux-inhibited sensitized strain, primary screen (AID 1298;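 active = RAM network inhibition above 8.4% in each of two replicates, 3 SD over the compound average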;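 also: 0% = DMSO untreated cells without growth and 100% = 10 µM 1-NA-PP1 full growth; higher means more yeast growth rescued from 5-FOA killing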); conditions: S. cerevisiae cbk1-as DSE1-URA3 strain, 5-FOA growth OD615, 2 d; at 50 µM; active compounds read high

c1nnc2c3c4c(sc3ncn12)CCC4
inactive: growth inhibition [1] -1.74% | growth inhibition [2] 15.2% | viability increase [3] -3.97% | viability [4] 96.6% | viability [5] 107% | inhibition [6] 1.25% | RAM network inhibition [7] 6.33%

Cc1cccc(OCc2nc(C#N)c(N3CC(C)CC(C)C3)o2)c1 (stereo not drawn)
inactive: growth inhibition [1] 0.505% | growth inhibition [2] -2.89% | viability increase [3] 3.8% | viability [4] 63.5% | viability [5] 65.3% | inhibition [6] 1.85% | RAM network inhibition [7] 5.88%

COC(=O)C1C(=O)c2c([nH]c(C(=O)OC3CCCC3C)c2C)CC1C (stereo not drawn)
inactive: growth inhibition [1] -4.87% | growth inhibition [2] -2.27% | viability increase [3] 3.21% | viability [4] 81.2% | viability [5] 72.7% | inhibition [6] 2.68% | RAM network inhibition [7] 3.76%

COc1ccc(C(C)=O)cc1CSc1nnc(C)s1
inactive: growth inhibition [1] -9.51% | growth inhibition [2] -8.14% | viability increase [3] -2.37% | viability [4] 96.5% | viability [5] 96.8% | inhibition [6] -0.565% | RAM network inhibition [7] 0.11%

COC(=O)CCSCC(=O)Nc1nnc(C)s1
inactive: growth inhibition [1] 3.46% | growth inhibition [2] -7.57% | viability increase [3] -0.31% | viability [4] 108% | viability [5] 93.1% | inhibition [6] 3.05% | RAM network inhibition [7] 0.66%

COC(=O)c1c(NC(=O)C2CC2)sc2c1CCN(C(C)=O)C2
inactive: growth inhibition [1] -10.8% | growth inhibition [2] -31.3% | viability increase [3] -0.44% | viability [4] 105% | viability [5] 91.6% | inhibition [6] 1.98% | RAM network inhibition [7] -1.38%

COC(=O)c1cc(-c2ccc(Br)cc2)on1
inactive: growth inhibition [1] 1.85% | growth inhibition [2] 1.59% | viability increase [3] -2.76% | viability [4] 102% | viability [5] 96.6% | inhibition [6] 0.09% | RAM network inhibition [7] 1.79%

CCC(C)(C(=O)NC1CCCCC1)N(Cc1ccco1)C(=O)CNC(=O)c1ccccc1 (stereo not drawn)
inactive: growth inhibition [1] -14.3% | growth inhibition [2] -12.2% | viability increase [3] -3.39% | viability [4] 83.5% | viability [5] 90.1% | inhibition [6] 0.145% | RAM network inhibition [7] 6.49%

COc1ccc(N2CCN(c3nc4c(c(=O)[nH]c(=O)n4C)n3Cc3ccccc3Cl)CC2)cc1
inactive: growth inhibition [1] 4.9% | growth inhibition [2] -2.96% | viability increase [3] -2.71% | viability [4] 84.6% | viability [5] 75.3% | inhibition [6] 2.07% | RAM network inhibition [7] -1.3%

CCOc1ccc(NC(=O)c2ccc(S(=O)(=O)N(C)C)cc2)cc1
inactive: growth inhibition [1] -12.8% | growth inhibition [2] -7.66% | viability increase [3] 0.26% | viability [4] 102% | viability [5] 92.4% | inhibition [6] 1.32% | RAM network inhibition [7] 1.71%

CCOC(=O)N1CCN(C(=O)CSc2nc3c([nH]c4ccccc43)c(=O)n2C)CC1
inactive: growth inhibition [1] 1.46% | growth inhibition [2] -8.89% | viability increase [3] -4.86% | viability [4] 91.1% | viability [5] 82.2% | inhibition [6] 2.34% | RAM network inhibition [7] 3.41%

COc1ccc(C2C(C(=O)N3CCCC3)c3cc(OC)c(OC)cc3C(=O)N2C)cc1OC (stereo not drawn)
inactive: growth inhibition [1] -6.69% | growth inhibition [2] -25.4% | viability increase [3] -1.65% | viability [4] 105% | viability [5] 100% | inhibition [6] 1.54% | RAM network inhibition [7] 2.23%

O=C(O)CCc1ccc(-c2cccs2)n1NC(=O)c1ccc(Cl)cc1
inactive: growth inhibition [1] -6.03% | growth inhibition [2] -14.6% | viability increase [3] -3.75% | viability [4] 98% | viability [5] 93.9% | inhibition [6] 0.29% | RAM network inhibition [7] -0.58%

CCOC(=O)N1CCN(C(=O)NC23CC4CC(CC(C4)C2)C3)CC1
inactive: growth inhibition [1] -2.78% | growth inhibition [2] -5.79% | viability increase [3] -2.4% | viability [4] 95.7% | viability [5] 92.1% | inhibition [6] 2.83% | RAM network inhibition [7] 3.57%

COc1ccc(-n2ncc3c(N4CCN(c5cc(C)ccc5C)CC4)ncnc32)cc1
inactive: growth inhibition [1] -8.7% | growth inhibition [2] 4.27% | viability increase [3] -4.46% | viability [4] 61.3% | viability [5] 68% | inhibition [6] 2.01% | RAM network inhibition [7] 3.49%

CCN1C(=O)c2ccccc2Sc2ccc(C(=O)NCCN3CCOCC3)cc21
inactive: growth inhibition [1] -6.92% | growth inhibition [2] -7.4% | viability increase [3] -0.43% | viability [4] 110% | viability [5] 101% | inhibition [6] -0.985% | RAM network inhibition [7] 2.02%

COc1ccc(-c2nc(Cn3c(SCc4cccc(F)c4)nc4ccncc43)c(C)o2)cc1OC
inactive: growth inhibition [1] 4.55% | growth inhibition [2] 30.2% | viability increase [3] -3.1% | viability [4] 69.9% | viability [5] 60.1% | inhibition [6] 1% | RAM network inhibition [7] 3.81%

O=C(CSc1ncnc2nc[nH]c12)N1CCOCC1
inactive: growth inhibition [1] -15.7% | growth inhibition [2] -14.4% | viability increase [3] -0.96% | viability [4] 86% | viability [5] 102% | inhibition [6] -0.435% | RAM network inhibition [7] 2.34%

Cc1c(C(=O)NCC2CCCO2)sc2nc(-c3ccc(F)cc3)cn12 (stereo not drawn)
inactive: growth inhibition [1] 3.06% | growth inhibition [2] 0.065% | viability increase [3] 1.26% | viability [4] 95.2% | viability [5] 97.3% | inhibition [6] 0.68% | RAM network inhibition [7] 3.33%

COc1ccc(N2CCN(Cc3nc4c(c(=O)n(C)c(=O)n4C)n3Cc3cccc(C)c3)CC2)cc1
inactive: growth inhibition [1] -11.5% | growth inhibition [2] -24.2% | viability increase [3] -3.88% | viability [4] 80.1% | viability [5] 75.2% | inhibition [6] -0.7% | RAM network inhibition [7] 8.85%

O=C(Nc1ncc(Br)s1)C(Cc1ccccc1)n1cccc1 (stereo not drawn)
inactive: growth inhibition [1] -17.7% | growth inhibition [2] -13.6% | viability increase [3] -6.2% | viability [4] 63.7% | viability [5] 58% | inhibition [6] 2.83% | RAM network inhibition [7] -0.21%

Cc1ccc(S(=O)(=O)Nc2ccc3nc(N)sc3c2)cc1
inactive: growth inhibition [1] 6.55% | growth inhibition [2] 13.4% | viability increase [3] -4.39% | viability [4] 82.6% | viability [5] 85.5% | inhibition [6] 0.19% | RAM network inhibition [7] 2.92%

CCOC(=O)c1[nH]c(=O)[nH]c1COC(=O)c1cc2ccccc2o1
inactive: growth inhibition [1] -14.6% | growth inhibition [2] -12.6% | viability increase [3] -1.09% | viability [4] 92.6% | viability [5] 105% | inhibition [6] -0.22% | RAM network inhibition [7] 2.38%

CC(=O)Nc1nc(CC(=O)c2ccccc2)cs1
inactive: growth inhibition [1] -2.4% | growth inhibition [2] -4.14% | viability increase [3] -0.56% | viability [4] 102% | viability [5] 98.9% | inhibition [6] 1.15% | RAM network inhibition [7] 0.47%
